Compounds with a hit are over-represented: about 0.9% of the library has one in this group of screens.
RGS7-Gao reg = modulates binding of RGS7 to human Galphao | 220,000 compounds, 0.35% hits | binding response (% of control), % at 10 µM | P09471 | Multiplexed bead flow cytometry; actives lie on both sides | AID 1439; in the data active = binding response below about 49% or above about 150%; inconclusive = no clear call, values can overlap the other calls; inactive = in between;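 also: fluorescent Galphao held in activated GDP-AlF4 state binding bead-coupled RGS7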
Target sequence (P09471 whole entry, looked up): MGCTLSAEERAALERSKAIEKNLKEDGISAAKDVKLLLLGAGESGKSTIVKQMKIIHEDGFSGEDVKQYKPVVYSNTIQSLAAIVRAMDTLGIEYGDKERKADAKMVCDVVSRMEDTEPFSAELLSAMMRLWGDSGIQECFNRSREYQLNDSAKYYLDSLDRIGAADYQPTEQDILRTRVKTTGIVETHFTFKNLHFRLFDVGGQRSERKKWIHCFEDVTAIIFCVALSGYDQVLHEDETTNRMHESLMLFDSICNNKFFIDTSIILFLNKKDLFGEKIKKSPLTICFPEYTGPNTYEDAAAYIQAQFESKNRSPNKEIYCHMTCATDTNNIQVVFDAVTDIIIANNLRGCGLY
RGS16-Gao HTS = regulators of human RGS16-Galphao interaction; binding response (% of control), % at 10 µM; 220,000 compounds, 0.38% hits; AID 1441; bead-based flow cytometry RGS16-Galphao binding, fluorescence; actives lie on both sides; O15492+P09471;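 also: Galphao activated by GDP with aluminum fluoride before binding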
RGS8-Gao reg = modulates binding of RGS8 to human Galphao; AID 1423; response (percent of control binding), % at 10 µM; 220,000 compounds, 0.34% hits; multiplexed bead flow cytometry; actives lie on both sides; P09471; in the data active = response below about 60% or above about 140%; inactive = in between;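 also: Galphao activated as the GDP aluminium fluoride complex binding bead-coupled RGS8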
ABCG2 inh = blocks JC-1 efflux by human ABCG2 transporter; IgMXP3 cells, flow cytometry; 190,000 compounds, 0.1% hits; AID 1325; Q9UNQ0; inhibition, % at 6.6 µM;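 active = inhibition above 80%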;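 also: 0% = DMSO and 100% = nicardipine control wells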
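Test system: IgMXP3 (ABCG2) plus far-red-tagged CCRF-Adr (ABCB1) cells. Reagent: JC-1 dye as substrate. Timing: 10 min exposure at 25 °C with rotation, no wash. Measured by: flow cytometric JC-1 green MFI at 530 nm. Read-out: percent efflux inhibition, scaled nicardipine 100% to DMSO 0%. Control set: nicardipine and DMSO wells.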
ABCB1 inh = human ABCB1 inhibition, ABCG2 as counter-screen. CCRF-Adr cells, JC-1 efflux, flow cytometry. inhibition, % at 6.6 µM. 190,000 compounds, 0.067% hits. AID 1326; in the data active = inhibition above about 40%;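 also: 0% = vehicle and 100% = reference inhibitor; higher value means more JC-1 retained so stronger ABCB1 efflux block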
RGS4-Gao reg = modulates binding of RGS4 to human Galphao | P09471 | Multiplexed bead flow cytometry; actives lie on both sides | binding response (% of control), % at 10 µM | 220,000 compounds, 0.33% hits | AID 1415; in the data active = binding response below about 49% or above about 150%; inactive = in between;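 also: fluorescent Galphao activated with aluminum fluoride binding bead-coupled RGS4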
RGS4-Gao HTS = regulators of human RGS4-Galphao interaction | shares compounds with RGS16-Gao HTS | multiplexed bead flow cytometry, RGS–Galpha-o binding | RGS4–Galpha-o binding response, % at 10 µM | 1,600 compounds, 99% hits | AID 1504;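 also: fluorescently labeled Galpha-o bound to GDP with aluminium fluoride binding biotinylated RGS beads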
Target sequence (P09471 whole entry, looked up): as above
Target sequence (P49798 whole entry, looked up): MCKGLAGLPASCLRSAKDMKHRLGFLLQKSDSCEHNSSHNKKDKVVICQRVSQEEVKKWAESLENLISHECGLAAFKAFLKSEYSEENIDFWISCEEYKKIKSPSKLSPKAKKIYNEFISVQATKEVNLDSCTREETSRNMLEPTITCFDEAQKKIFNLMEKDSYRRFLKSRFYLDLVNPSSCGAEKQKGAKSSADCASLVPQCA
Avidin counter = biotin-avidin bead binding disruption counter-screen; 1,700 tested, under 10 active; shares compounds with RGS16-Gao HTS; inhibition, % at 10 µM; streptavidin beads, fluorescein-biotin binding, flow cytometry;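 active = inhibition above 50%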;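 also: median green fluorescence of gated singlet beads compared with DMSO control wells; 0% = DMSO wells and 100% = complete loss of bead fluorescence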
RGS8-Gao confirm = confirmation of regulators of human RGS8-Galphao interaction. shares compounds with RGS16-Gao HTS. bead-based flow cytometry RGS8-Galphao binding, fluorescence; actives lie on both sides. binding response (% of control), % at 10 µM. 1,700 compounds, 3% hits. AID 1836; in the data active = binding response below about 72% or above about 130%; inactive = in between;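 also: Galphao activated as GDP AlF4 complex before binding bead RGS8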
RGS7-Gao confirm = RGS7-Galphao interaction regulation, single point confirmation; 1,700 compounds, 7.8% hits; bead-based flow cytometry RGS7-Galphao binding; actives lie on both sides; AID 1837; response (percent of control binding), % at 10 µM; shares compounds with RGS16-Gao HTS; in the data active = response below about 75% or above about 130%; inactive = in between;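 also: fluorescent Galphao activated with GDP and aluminum fluoride binding bead-coupled RGS7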
RGS16-Gao conf = confirmation of regulators of human RGS16-Galphao interaction; shares compounds with RGS16-Gao HTS; bead-based flow cytometry, RGS16-Galphao binding; actives lie on both sides; response (% of control binding), % at 10 µM; 1,700 compounds, 4% hits; AID 1838; in the data active = response below about 74% or above about 130%; inactive = in between;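 also: Galphao activated as the GDP aluminium fluoride complex binding bead-coupled RGS16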
RGS4-Gao single = confirmation of regulators of human RGS4-Galphao interaction; shares compounds with RGS16-Gao HTS; RGS4-Galphao binding, multiplexed bead flow cytometry; actives lie on both sides; binding response (% of control), % at 10 µM; 1,700 compounds, 4% hits; AID 1840; in the data active = binding response below about 74% or above about 130%; inactive = in between
RGS19-Gao conf = confirmation of regulators of human RGS19-Galphao interaction; shares compounds with RGS16-Gao HTS; bead-based flow cytometry RGS19-Galphao binding; actives lie on both sides; response (percent of control binding), % at 10 µM; 1,700 compounds, 5% hits; AID 1841; in the data active = response below about 50% or above about 160%; inactive = in between;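 also: 100% = no compound control and 0% = blank background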
Active calls of the source: *; i = inactive; ? = inconclusive; . = no result given; [ ] = dose if it differs, or a comment. Unless noted, no rule for the calls is given here.

SMILES	RGS7-Gao reg	RGS16-Gao HTS	RGS8-Gao reg	ABCG2 inh	ABCB1 inh	RGS4-Gao reg	RGS4-Gao HTS	Avidin counter	RGS8-Gao confirm	RGS7-Gao confirm	RGS16-Gao conf	RGS4-Gao single	RGS19-Gao conf
Cc1nn(-c2ccccc2)c(Cl)c1/C=N/NC(=O)c1ccccc1F	?	93.8	97.9	.	.	92.6	.	.	.	.	.	.	.
COc1ccc2c(Cl)c(C(=O)N/N=C/c3ccc4c(c3)OCO4)sc2c1	98.9	101.9	101.7	0.1	-0.1	101.0	.	.	.	.	.	.	.
N=C1S/C(=C\c2cccc3ccccc23)C(=O)N1c1ccc(F)cc1	98.7	101.4	100.9	2.3	-0.5	100.2	.	.	.	.	.	.	.
Cc1ccc(NC(=S)N2CCOCC2)c(C)c1	109.6	106.6	103.1	2.5	0.9	104.9	.	.	.	.	.	.	.
COc1cccc(CC2(CO)CCCN(CC3=Cc4cc(Cl)ccc4OC3)C2)c1 (configuration not stated)	104.6	100.8	99.2	0.1	0.1	100.2	.	.	.	.	.	.	.
COCCCNC(=O)c1ccc(N2CCOCC2)c(NS(=O)(=O)c2ccc(OC)cc2)c1	.	.	.	0.3	0.0	.	.	0.6	102.4	102.7	101.5	102.6	97.3
COc1ccc(-c2[nH]nc3c2C(c2ccccc2OC(=O)N2CCOCC2)C(C#N)=C(N)O3)cc1 (configuration not stated)	94.9	88.4	97.3	-1.6	-0.2	96.0	.	.	.	.	.	.	.
Cc1ccc(-n2c(SCC(=O)NCc3ccco3)nc3c([nH]c4ccccc43)c2=O)cc1	-10.8*	-4.2*	6.5*	-0.3	-0.6	-3.0*	.	0.7	111.2	118.8	110.6	113.1	106.0
CCOC(=O)C1CCN(c2nc3ccccc3n2CC(=O)c2ccccc2)CC1	97.7	100.9	104.5	2.4	0.8	98.9	.	.	.	.	.	.	.
O=C(Oc1ccc2cc(Br)ccc2c1)c1cccnc1	114.7	223.2	99.8	12.0	-0.1	115.4	.	.	.	.	.	.	.
Cc1cccn2cc(COc3ccc(-c4ccccc4)cc3)nc12	93.1	92.0	95.9	9.8	0.3	96.0	.	.	.	.	.	.	.
Cc1cc(N2CCN(c3ccccc3)CC2)nc(-c2ccccc2O)n1	83.6	-548.8	89.6	1.1	0.3	38.3*	.	1.1	100.2	105.5	103.1	102.5	106.1
CC(C)(C)NC(=O)COC(=O)c1ccc(Cl)nc1	.	.	.	4.1	0.9	.	.	1.4	96.3	63.7*	77.0	78.7	45.0*
CCc1ccc2c(COC(=O)c3n[nH]c4ccccc34)cc(=O)oc2c1	111.5	268.7	142.8*[activator]	-0.1	0.1	120.3	120.3*	-0.1	98.8	92.8	96.8	97.0	84.2
O=C(NCc1cccnc1)C(=O)NCC1OCCN1S(=O)(=O)c1cc(F)ccc1F (configuration not stated)	?	200.5*[activator]	115.4	.	.	205.9*[activator]	.	-1.2	100.2	95.4	95.7	95.3	123.9
COc1ccc(CNS(=O)(=O)NCc2ccc(C)cc2)cc1OC	97.1	98.5	100.7	3.5	0.1	99.7	.	.	.	.	.	.	.
CCN(CC)S(=O)(=O)c1cccc(-c2nnc(SCC(=O)NC)n2CCc2ccccc2)c1	245.9*[activator]	110.9	99.6	8.9	0.8	127.8	127.8*	0.6	100.6	104.7	103.1	101.8	114.3
CCCC(C(=O)c1ccccc1)n1cncn1 (configuration not stated)	77.7	-9.0*	80.9	0.2	0.2	69.8	69.8*	-1.4	100.9	101.0	101.8	101.7	100.8
Cc1ccc(CNc2cnn(C34CC5CC(CC(C5)C3)C4)c(=O)c2Cl)cc1	7.4*	5.8*	11.1*	-3.4	-1.7	0.2*	.	-0.6	99.1	94.2	97.7	92.3	100.9
CC(C(=O)Nc1ccc2c(c1)OCCO2)N1CCN(C(=O)c2ccco2)CC1 (configuration not stated)	92.2	113.8	105.7	0.6	0.2	92.2	.	.	.	.	.	.	.
COCCCNC(=O)COc1ccc(S(=O)(=O)NCc2ccccc2)cc1Cl	274.6*[activator]	i	407.2*[activator]	3.0	1.4	314.2*[activator]	.	-1.3	98.8	77.3	94.3	88.9	57.2
CN(C)[C@@H]1C(=O)C(C(=O)NCN2CCCC2)=C(O)[C@@]2(O)C(=O)C3=C(O)c4c(O)cccc4[C@@](C)(O)C3CC12 (some centres not stated)	8.3*	8.2	18.4*	-3.4	-1.9	21.5*	.	-2.4	53.1*	25.9*	54.5*	60.3*	35.3*
Cc1cccc(C(=O)Nc2ccc(C(=O)/C=C/c3cccnc3)cc2)c1	186.2*[activator]	242.2	105.0	-4.7	0.1	196.5*[activator]	.	0.1	99.6	104.6	102.1	101.5	103.2
CCC(Oc1cc(Cl)ccc1Cl)C(=O)NNC(=O)CCC(=O)O (configuration not stated)	81.0	13.3*	60.1	9.3	3.9	80.0	80.0*	-0.4	97.7	103.9	100.1	100.7	84.5
COc1cc(C(=O)OCC(=O)NC2CCS(=O)(=O)C2)ccc1OCc1c(C)noc1C (configuration not stated)	154.4*[activator]	124.6	104.0	-0.1	3.3	100.0	100.0*	1.2	100.0	99.1	96.0	98.2	101.1
O=C(Nc1cccc2ncccc12)c1cccnc1	.	.	.	1.6	0.2	.	.	-1.0	104.4	109.6	97.8	104.1	83.1
COc1cc(C(=O)NNC(=O)c2ccc(NC(C)=O)cc2)cc(OC)c1OC	16.8*	11.4*	14.5*	-1.2	-0.7	22.8*	.	-1.1	107.5	209.9*[activator]	131.7*[activator]	165.1*[activator]	255.1*[activator]
CC/C(=N/NC(=O)c1ccccc1)c1ccc(OCCN2CCOCC2)cc1	189.7*[activator]	229.3	188.7*[activator]	-0.4	0.0	206.9*[activator]	.	1.1	100.5	98.2	99.0	99.2	109.8
CCS(=O)(=O)c1cc([N+](=O)[O-])c(Sc2ccccc2NC(C)=O)s1	?	9.3*	20.7*	.	.	17.2*	.	1.2	63.2*	81.7	57.6*	86.0	10.3*

Screens as filed in PubChem BioAssay.
